According to ChEMBL document CHEMBL1147041, “Modulation of human neural stem cell differentiation in Alzheimer (APP23) transgenic mice by phenserine” (2007):
Active and inactive are the calls of the source. The calls are words filed in the database; no cut-off is given here.

What was measured:
[1] = Effect on neuronal differentiation of human neural stem cells transplanted in wild type mouse hippocampus CA1 region assessed as increase of beta-3 tubulin+/BrdU+ count at 25 mg/kg/day, ip for 14 days; format: functional, Neural stem cell; settings: route intraperitoneal
Procedure, shortened: (§1)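 Mice received daily i.p. drug or saline for 14 days. BrdU-labelled (3 µM, 48 h) fetal human neural stem cells, ≈105 cells, were then injected into the right lateral ventricle with no immunosuppression. Daily injections resumed for 1 week after a 2-day recovery. At 6 weeks, 20 µm coronal sections from paraformaldehyde-perfused brains were double-stained for BrdU plus GFAP or β-III tubulin. Cells were counted bilaterally at ×400 on 4–6 sections per mouse, n = 6–7 per group, and compared by ANOVA.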

Mus musculus [2] = assay: Decrease in amyloid precursor protein expression in wild type mouse cerebral cortices at 25 mg/kg/day, ip for 14 days by Western blot relative to control; format: functional, organism-based
[3] = Effect on neuronal differentiation of human neural stem cells transplanted in APP23 transgenic mouse somatosensory region assessed as increase of beta-3 tubulin+/BrdU+ count at 25 mg/kg/day, ip for 14 days; format: functional, Neural stem cell; settings: route intraperitoneal; procedure, shortened: as §1
[4] = Effect on neuronal differentiation of human neural stem cells transplanted in APP23 transgenic mouse hippocampus CA1 region assessed as increase of beta-3 tubulin+/BrdU+ count at 25 mg/kg/day, ip for 14 days; format: functional, Neural stem cell; settings: route intraperitoneal; procedure, shortened: as §1
[5] = Effect on glial differentiation of human neural stem cells transplanted in APP23 transgenic mouse hippocampus assessed as reduction of GFAP+/BrdU+ count at 25 mg/kg/day, ip for 14 days by fluorescent immunohistochemistry; format: functional, Neural stem cell; design: scale not given: the % may be the effect or the level left; settings: route intraperitoneal; procedure, shortened: as §1
[6] = Effect on neuronal differentiation of human neural stem cells transplanted in APP23 transgenic mouse motor cortex region assessed as increase of beta-3 tubulin+/BrdU+ count at 25 mg/kg/day, ip for 14 days; format: functional, Neural stem cell; settings: route intraperitoneal; procedure, shortened: as §1
Mus musculus [7] = assay: Decrease in amyloid precursor protein expression in APP23 transgenic mouse hippocampus at 25 mg/kg/day, ip for 14 days by Western blot relative to control; format: functional; design: scale not given: the % may be the effect or the level left; settings: route intraperitoneal
[8] = Effect on neuronal differentiation of human neural stem cells transplanted in APP23 transgenic mouse hippocampus CA2 region assessed as increase of beta-3 tubulin+/BrdU+ count at 25 mg/kg/day, ip for 14 days; format: functional, Neural stem cell; settings: route intraperitoneal; procedure, shortened: as §1
Mus musculus [9] = assay: Decrease in glial fibrillary acidic protein expression in APP23 transgenic mouse hippocampus at 25 mg/kg/day, ip for 14 days by Western blot relative to control; format: functional; design: scale not given: the % may be the effect or the level left; settings: route intraperitoneal
Mus musculus [10] = assay: Decrease in amyloid precursor protein expression in APP23 transgenic mouse cerebral cortices at 25 mg/kg/day, ip for 14 days by Western blot relative to control; format: functional, organism-based

## CN1CC[C@]2(C)c3cc(OC(=O)Nc4ccccc4)ccc3N(C)C12 (stereo not given in full)
[1]
  Activity: 40%
Mus musculus [2]
  Activity: Active
[3]
  Activity: 32%
[4]
  Activity: 32%
[5]
  Activity: 28%
[6]
  Activity: 32%
Mus musculus [7]
  Activity: 38%
[8]
  Activity: 32%
Mus musculus [9]
  Activity: 36%
Mus musculus [10]
  Activity: Active
